According to ChEMBL document CHEMBL1955726, “Novel Rho kinase inhibitors with anti-inflammatory and vasodilatory activities” (J Pharmacol Exp Ther, 2007):
Calls of active or inactive are those of the source. The calls are words filed in the database; no cut-off is given here.

Legend:
[1] = test system: Aorta; experiment: Vasodilatory activity in Sprague-Dawley rat aorta assessed as reversal of KCl/phenylephrine-induced muscle contraction; type: functional, tissue-based
[2] = test system: Rattus norvegicus; experiment: Cardiovascular activity in spontaneously hypertensive rat assessed as increase in heart rate at 0.3 to 3 mg/kg, po; type: ADME, organism-based; parameters: dose 0.3-3 mg/kg, route oral; conditions: in vivo
Procedure, shortened: (§1)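 Compound given by oral gavage: 0.3, 1 and 3 mg/kg to spontaneously hypertensive rats, and 1 mg/kg to DOCA salt-treated hypertensive rats. A vehicle group was run alongside. Heart rate and blood pressure were recorded from immediately after dosing as 10-s averages every 5 min. There were 4-6 animals per dose (5 per group in the legend), and the change was taken from each group's baseline.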

[3] = biological target: Rho-associated protein kinase 1 (Homo sapiens, UniProt Q13464); experiment: Inhibition of human recombinant N-terminal his-tagged ROCK1 (3-543) expressed in baculovirus infected Sf9 cells using Biotin-Ahx-AKRRLSSLRA-CONH2 substrate and [gamma-33P]ATP after 90 mins by scintillation proximity assay
[4] = biological target: Rho-associated protein kinase 2 (Homo sapiens, UniProt O75116); experiment: Inhibition of human ROCK2
[5] = test system: primary macrophages (Homo sapiens); experiment: Antiinflammatory activity in human primary monocyte-derived macrophages assessed as inhibition of LPS-induced IL-6 mRNA expression at 10 uM treated 30 mins before LPS stimulation measured after 18 hrs by Northern blotting
[6] = biological target: Mitogen-activated protein kinase 10 (Homo sapiens, UniProt P53779); experiment: Inhibition of JNK3
[7] = biological target: Serine/threonine-protein kinase PLK1 (Homo sapiens, UniProt P53350); experiment: Inhibition of PLK
[8] = biological target: Ribosomal protein S6 kinase alpha-1 (Homo sapiens, UniProt Q15418); experiment: Inhibition of RSK1
[9] = biological target: Ribosomal protein S6 kinase alpha-5 (Homo sapiens, UniProt O75582); experiment: Inhibition of MSK1
[10] = biological target: RAC-alpha serine/threonine-protein kinase (Homo sapiens, UniProt P31749); experiment: Inhibition of AKT1
[11] = biological target: RAC-gamma serine/threonine-protein kinase (Homo sapiens, UniProt Q9Y243); experiment: Inhibition of AKT3
[12] = biological target: Cyclin-dependent kinase 2 (Homo sapiens, UniProt P24941); experiment: Inhibition of CDK2
[13] = biological target: Glycogen synthase kinase-3 alpha (Homo sapiens, UniProt P49840); experiment: Inhibition of GSK3alpha
[14] = biological target: T1, Inhibitor of nuclear factor kappa-B kinase subunit beta (Homo sapiens, UniProt O14920); experiment: Inhibition of IKK2
T1 sequence (O14920 whole entry): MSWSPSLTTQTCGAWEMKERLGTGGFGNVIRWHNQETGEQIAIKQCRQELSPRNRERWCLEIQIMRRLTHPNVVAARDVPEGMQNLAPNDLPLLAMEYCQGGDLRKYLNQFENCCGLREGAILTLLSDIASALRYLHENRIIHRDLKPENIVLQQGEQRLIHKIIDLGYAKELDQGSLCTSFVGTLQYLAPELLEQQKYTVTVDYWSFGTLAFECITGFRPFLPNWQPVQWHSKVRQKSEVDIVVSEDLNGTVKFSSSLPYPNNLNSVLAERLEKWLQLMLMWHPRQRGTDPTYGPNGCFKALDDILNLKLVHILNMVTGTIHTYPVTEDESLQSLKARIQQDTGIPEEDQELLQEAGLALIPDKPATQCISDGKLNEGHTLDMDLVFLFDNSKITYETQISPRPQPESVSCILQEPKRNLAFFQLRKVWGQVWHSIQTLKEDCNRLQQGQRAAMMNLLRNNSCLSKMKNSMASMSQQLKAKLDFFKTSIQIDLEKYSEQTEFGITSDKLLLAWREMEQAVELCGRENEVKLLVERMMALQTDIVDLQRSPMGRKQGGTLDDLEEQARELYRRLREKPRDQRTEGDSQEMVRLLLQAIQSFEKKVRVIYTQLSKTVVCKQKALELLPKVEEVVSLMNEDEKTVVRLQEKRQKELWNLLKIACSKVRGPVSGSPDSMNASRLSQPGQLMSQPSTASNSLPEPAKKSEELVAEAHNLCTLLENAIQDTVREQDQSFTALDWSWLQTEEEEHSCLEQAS

[15] = test system: Rattus norvegicus; experiment: Antihypertensive activity in rat assessed as reduction of DOCA salt-induced blood pressure at 1 mg/kg, po after 2 hrs; type: functional
[16] = test system: Rattus norvegicus; experiment: Antihypertensive activity in spontaneously hypertensive rat assessed as reduction of blood pressure at 1 mg/kg, po after 2 hrs; type: functional
[17] = test system: Rattus norvegicus; experiment: Cardiovascular activity in DOCA salt treated rat assessed as increase in heart rate at 1 mg/kg, po; type: ADME, organism-based; parameters: dose 1 mg/kg, route oral; conditions: in vivo; procedure, shortened: as §1
[18] = test system: Rattus norvegicus; experiment: Antihypertensive activity in normotensive Sprague-Dawley rat assessed as reduction of blood pressure at 1 mg/kg, po after 2 hrs; type: functional
[19] = biological target: RAC-beta serine/threonine-protein kinase (Homo sapiens, UniProt P31751); experiment: Inhibition of AKT2

Chain of Rho-associated protein kinase 2 (O75116 whole entry): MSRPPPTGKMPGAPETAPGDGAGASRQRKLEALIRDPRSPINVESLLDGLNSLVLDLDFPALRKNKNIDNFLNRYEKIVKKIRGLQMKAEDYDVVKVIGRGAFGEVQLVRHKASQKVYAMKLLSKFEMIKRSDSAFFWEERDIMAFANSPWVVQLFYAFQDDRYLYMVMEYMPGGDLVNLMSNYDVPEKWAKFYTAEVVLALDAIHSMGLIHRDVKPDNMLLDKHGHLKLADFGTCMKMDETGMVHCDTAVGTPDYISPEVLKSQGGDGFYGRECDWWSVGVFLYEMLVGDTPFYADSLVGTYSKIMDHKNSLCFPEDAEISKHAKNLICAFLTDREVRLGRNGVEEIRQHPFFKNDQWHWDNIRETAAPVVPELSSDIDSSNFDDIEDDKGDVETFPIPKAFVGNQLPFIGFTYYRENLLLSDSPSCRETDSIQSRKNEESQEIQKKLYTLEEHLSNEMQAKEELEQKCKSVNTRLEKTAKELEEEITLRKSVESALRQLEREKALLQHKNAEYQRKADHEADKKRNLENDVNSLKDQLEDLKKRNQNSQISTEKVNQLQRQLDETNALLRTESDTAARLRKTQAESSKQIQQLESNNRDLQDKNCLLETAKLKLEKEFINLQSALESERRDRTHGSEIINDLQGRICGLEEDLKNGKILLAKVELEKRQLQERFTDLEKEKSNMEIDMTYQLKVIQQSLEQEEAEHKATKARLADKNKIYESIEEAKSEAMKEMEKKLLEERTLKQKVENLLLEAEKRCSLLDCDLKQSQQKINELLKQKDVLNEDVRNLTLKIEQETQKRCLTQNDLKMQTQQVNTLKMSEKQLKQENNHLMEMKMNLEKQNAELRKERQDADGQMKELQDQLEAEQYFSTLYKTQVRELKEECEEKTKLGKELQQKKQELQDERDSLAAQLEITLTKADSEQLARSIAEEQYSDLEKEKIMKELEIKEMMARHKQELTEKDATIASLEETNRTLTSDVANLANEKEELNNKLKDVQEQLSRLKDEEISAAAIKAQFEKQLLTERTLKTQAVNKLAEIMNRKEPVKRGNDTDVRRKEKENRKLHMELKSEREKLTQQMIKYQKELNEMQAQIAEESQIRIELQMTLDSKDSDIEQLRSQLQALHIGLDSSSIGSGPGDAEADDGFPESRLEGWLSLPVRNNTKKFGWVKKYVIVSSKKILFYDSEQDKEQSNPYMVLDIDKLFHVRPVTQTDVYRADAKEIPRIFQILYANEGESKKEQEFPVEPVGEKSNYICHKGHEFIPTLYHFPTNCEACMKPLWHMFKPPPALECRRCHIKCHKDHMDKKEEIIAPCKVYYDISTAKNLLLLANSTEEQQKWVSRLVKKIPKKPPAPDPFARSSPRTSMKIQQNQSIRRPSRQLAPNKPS
Chain of Ribosomal protein S6 kinase alpha-1 (Q15418 whole entry): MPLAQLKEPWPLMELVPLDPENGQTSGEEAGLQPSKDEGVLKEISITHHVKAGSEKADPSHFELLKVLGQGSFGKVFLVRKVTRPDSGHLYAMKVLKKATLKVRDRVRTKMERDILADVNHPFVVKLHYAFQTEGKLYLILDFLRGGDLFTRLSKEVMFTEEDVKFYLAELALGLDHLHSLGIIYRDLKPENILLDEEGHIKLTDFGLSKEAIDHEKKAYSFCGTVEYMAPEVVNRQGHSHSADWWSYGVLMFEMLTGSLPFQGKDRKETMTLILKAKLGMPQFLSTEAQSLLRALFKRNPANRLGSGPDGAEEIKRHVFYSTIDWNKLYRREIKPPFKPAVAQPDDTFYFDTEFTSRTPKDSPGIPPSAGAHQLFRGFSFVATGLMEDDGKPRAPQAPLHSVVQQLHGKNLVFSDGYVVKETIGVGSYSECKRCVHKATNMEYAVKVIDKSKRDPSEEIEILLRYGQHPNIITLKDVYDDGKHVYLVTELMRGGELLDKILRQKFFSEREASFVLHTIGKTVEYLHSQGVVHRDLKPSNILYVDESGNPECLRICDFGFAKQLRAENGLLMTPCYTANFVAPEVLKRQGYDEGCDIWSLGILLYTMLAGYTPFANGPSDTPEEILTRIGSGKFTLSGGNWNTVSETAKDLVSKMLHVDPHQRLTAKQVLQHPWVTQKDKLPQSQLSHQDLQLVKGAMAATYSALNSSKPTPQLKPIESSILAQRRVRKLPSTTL
Chain of Glycogen synthase kinase-3 alpha (P49840 whole entry): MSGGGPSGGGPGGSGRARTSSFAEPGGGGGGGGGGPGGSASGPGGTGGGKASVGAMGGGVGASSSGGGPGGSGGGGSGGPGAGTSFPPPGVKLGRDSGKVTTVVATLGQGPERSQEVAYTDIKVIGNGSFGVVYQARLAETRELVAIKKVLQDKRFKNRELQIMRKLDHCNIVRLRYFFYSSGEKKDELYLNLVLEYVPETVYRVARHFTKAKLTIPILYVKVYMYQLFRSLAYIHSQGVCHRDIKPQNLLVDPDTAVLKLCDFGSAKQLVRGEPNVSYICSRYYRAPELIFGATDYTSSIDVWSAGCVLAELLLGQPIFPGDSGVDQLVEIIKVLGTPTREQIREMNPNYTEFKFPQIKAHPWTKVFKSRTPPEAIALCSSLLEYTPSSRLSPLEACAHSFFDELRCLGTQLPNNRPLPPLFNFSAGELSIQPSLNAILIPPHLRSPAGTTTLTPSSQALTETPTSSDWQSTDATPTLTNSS
Chain of Rho-associated protein kinase 1 (Q13464 whole entry): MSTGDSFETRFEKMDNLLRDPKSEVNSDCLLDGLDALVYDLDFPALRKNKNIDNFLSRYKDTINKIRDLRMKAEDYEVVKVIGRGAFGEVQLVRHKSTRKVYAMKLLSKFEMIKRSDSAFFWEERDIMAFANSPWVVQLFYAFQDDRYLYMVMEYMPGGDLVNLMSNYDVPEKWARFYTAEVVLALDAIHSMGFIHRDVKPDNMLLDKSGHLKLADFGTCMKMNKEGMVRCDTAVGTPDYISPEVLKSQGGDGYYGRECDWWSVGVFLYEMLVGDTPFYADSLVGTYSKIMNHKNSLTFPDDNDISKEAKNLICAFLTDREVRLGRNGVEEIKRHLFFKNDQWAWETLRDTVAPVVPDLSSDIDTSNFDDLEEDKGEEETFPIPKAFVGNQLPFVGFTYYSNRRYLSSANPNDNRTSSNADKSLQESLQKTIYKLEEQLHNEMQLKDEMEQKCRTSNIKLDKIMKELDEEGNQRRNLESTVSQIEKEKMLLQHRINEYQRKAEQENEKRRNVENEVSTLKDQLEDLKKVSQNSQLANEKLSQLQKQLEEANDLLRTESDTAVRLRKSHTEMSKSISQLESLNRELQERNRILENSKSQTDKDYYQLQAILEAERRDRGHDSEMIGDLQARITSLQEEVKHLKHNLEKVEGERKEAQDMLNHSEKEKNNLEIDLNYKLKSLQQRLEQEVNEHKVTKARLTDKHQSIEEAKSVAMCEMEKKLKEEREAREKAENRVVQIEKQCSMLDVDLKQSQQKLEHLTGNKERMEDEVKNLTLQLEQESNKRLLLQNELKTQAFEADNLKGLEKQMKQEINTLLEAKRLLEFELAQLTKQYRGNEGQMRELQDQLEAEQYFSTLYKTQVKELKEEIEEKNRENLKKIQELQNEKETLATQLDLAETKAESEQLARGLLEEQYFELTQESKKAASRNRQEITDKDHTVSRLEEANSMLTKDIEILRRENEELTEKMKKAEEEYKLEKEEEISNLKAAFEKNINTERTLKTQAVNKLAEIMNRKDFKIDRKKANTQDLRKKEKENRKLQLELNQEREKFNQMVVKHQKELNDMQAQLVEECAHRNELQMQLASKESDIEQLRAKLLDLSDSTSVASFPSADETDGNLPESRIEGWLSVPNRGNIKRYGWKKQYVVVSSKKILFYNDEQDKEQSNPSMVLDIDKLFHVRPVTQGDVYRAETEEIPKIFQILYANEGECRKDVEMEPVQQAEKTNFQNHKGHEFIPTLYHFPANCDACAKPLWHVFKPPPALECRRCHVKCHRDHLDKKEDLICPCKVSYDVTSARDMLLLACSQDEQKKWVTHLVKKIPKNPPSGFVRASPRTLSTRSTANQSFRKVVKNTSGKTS
Chain of Mitogen-activated protein kinase 10 (P53779 whole entry): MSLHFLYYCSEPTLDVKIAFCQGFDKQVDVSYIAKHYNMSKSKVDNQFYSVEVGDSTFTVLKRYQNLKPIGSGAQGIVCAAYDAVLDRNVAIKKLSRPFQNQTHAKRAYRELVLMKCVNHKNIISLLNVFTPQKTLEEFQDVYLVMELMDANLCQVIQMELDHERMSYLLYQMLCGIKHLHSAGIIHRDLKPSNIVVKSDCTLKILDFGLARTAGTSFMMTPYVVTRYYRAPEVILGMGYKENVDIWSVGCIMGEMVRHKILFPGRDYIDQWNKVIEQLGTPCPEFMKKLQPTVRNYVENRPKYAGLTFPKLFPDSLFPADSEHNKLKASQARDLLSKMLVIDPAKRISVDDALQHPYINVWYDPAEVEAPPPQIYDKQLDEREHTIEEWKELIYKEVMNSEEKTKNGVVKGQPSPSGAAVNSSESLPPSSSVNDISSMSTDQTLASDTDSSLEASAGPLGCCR
Chain of RAC-alpha serine/threonine-protein kinase (P31749 whole entry): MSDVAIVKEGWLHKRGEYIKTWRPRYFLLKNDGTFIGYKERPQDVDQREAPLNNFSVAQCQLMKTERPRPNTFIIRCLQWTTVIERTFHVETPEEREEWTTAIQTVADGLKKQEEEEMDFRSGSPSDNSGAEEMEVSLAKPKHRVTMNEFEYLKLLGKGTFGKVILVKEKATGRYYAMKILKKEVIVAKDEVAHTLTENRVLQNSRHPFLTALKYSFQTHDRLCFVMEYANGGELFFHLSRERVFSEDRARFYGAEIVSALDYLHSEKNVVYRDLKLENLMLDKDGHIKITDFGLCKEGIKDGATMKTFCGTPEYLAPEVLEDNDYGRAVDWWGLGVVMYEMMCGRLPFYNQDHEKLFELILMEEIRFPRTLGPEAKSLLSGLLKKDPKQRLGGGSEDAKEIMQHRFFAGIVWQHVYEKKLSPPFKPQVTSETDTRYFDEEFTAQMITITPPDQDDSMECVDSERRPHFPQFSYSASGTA

| IC50 [3] | IC50 [4] | IC50 [6] | IC50 [7] | IC50 [8] | IC50 [10] | IC50 [11] | IC50 [12] | IC50 [13] | IC50 [14] | Compound | Activity [2] | inhibition [5] | further results |
| --- | --- | --- | --- | --- | --- | --- | --- | --- | --- | --- | --- | --- | --- |
| – | – | – | – | – | – | – | – | – | – | C[C@@H](N)[C@H]1CC[C@H](C(=O)Nc2ccncc2)CC1 [Y-27632] | Dose-dependent effect | – | IC50 [1]: 1400 nM |
| < 10 nM | < 10 nM | – | – | – | – | – | – | – | – | CCn1c(-c2nonc2N)nc2cnccc21 | – | Active | – |
| – | – | > 10000 nM | > 10000 nM | 132 nM | 955 nM | 1510 nM | 3500 nM | 1260 nM | > 10000 nM | CCn1c(-c2nonc2N)nc2cnc(Oc3cccc(NC(=O)c4ccc(OCCN5CCOCC5)cc4)c3)cc21 [GSK-269962A] | Dose-dependent effect | – | IC50 [9]: 49 nM |
| < 10 nM | < 10 nM | – | – | – | – | – | – | – | – | CCn1c(-c2nonc2N)nc2cncc(-c3ccc(CN)cc3)c21 | – | Active | – |
| – | – | > 10000 nM | > 10000 nM | 35 nM | 324 nM | 1290 nM | 7000 nM | 9100 nM | > 10000 nM | CCn1c(-c2nonc2N)nc2cncc(C(=O)N3CC[C@H](N)C3)c21 | Dose-dependent effect | – | Activity [15]: 40 mmHg; Activity [16]: 40 mmHg; Activity [17]: Toxic; Activity [18]: 12 mmHg; IC50 [19]: 1950 nM |
